How the values were obtained:
[1] = Circular dichroism spectroscopy; assay type: physicochemical; conditions: 10 μM, deionized water, room temperature (Fig. 2c)
How it was run: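 Samples at 10 μM were scanned on a CD spectrometer at room temperature. Scan speed was 1200 nm min⁻¹ at 1 nm resolution, and the solution background was subtracted to correct spectra. Three independent repeats.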

[2] = test system: 786-O (Renal Cell Carcinoma, RCC) xenograft mice; assay: In vivo fluorescence imaging and biodistribution, 786-O xenograft
How it was run: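 Mice received 5 × 10⁶ 786-O cells in PBS subcutaneously in the right hind. At tumour volumes of about 200 mm³, test compound (200 μM, 200 μL) was given intravenously. Whole-body NIR fluorescence was imaged on a Maestro IVIS at 1, 2, 4, 8, 12, 24, 48 and 72 h. Tumour, heart, liver, spleen, lung and kidney were imaged ex vivo at 24 h, and tumour tissue was examined by Bio-TEM. n = 3.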

HepG2 cells = assay: Cytotoxicity assay; assay type: cell-based; conditions: 24 h, series of concentrations, DMSO less than 1%, mean ± SD n = 3 (Fig. S16)
How it was run: (§1)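 Cells were seeded at 5 × 10³ per well in 96-well plates and allowed to adhere overnight. Test compound was serially diluted from a concentrated DMSO stock, keeping final DMSO below 1%, and incubated 24 h. Viability (%) = (As − Ab)/(Ac − Ab) × 100, using sample, blank and control wells. Three independent repeats.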

786-O cells [3] = assay: In vitro photostability under NIR laser irradiation; assay type: cell-based; conditions: for photobleaching of Cy: 20 μM, co-incubated with 786-O cells 4 h at 37 °C, NIR laser irradiation for 40 min (up to 3.60 kJ/cm^2), IVIS
How it was run: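 786-O cells were seeded at 5 × 10³ per well and allowed to adhere overnight. They were incubated with test compound (20 μM) for 4 h at 37 °C to allow self-assembly. Cells were then irradiated with a near-infrared laser, with fluorescence recorded at 0–40 min in 5 min steps. Three independent repeats.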

786-O cells [4] = assay: Cytotoxicity assay; assay type: cell-based; conditions: 24 h, series of concentrations, DMSO less than 1% (Fig. 3j)
How it was run: as §1

healthy mice = assay type: in vivo; conditions: 200 μL, n = 4
MMP-2 = molecular target: T1, MMP-2 (Homo sapiens, UniProt P08253); assay: MMP-2 enzyme responsiveness; assay type: biochemical; conditions: incubated with MMP-2, new peaks for SSGGPLG and R-M1 (Fig. S7)
T1 sequence (P08253 110-660): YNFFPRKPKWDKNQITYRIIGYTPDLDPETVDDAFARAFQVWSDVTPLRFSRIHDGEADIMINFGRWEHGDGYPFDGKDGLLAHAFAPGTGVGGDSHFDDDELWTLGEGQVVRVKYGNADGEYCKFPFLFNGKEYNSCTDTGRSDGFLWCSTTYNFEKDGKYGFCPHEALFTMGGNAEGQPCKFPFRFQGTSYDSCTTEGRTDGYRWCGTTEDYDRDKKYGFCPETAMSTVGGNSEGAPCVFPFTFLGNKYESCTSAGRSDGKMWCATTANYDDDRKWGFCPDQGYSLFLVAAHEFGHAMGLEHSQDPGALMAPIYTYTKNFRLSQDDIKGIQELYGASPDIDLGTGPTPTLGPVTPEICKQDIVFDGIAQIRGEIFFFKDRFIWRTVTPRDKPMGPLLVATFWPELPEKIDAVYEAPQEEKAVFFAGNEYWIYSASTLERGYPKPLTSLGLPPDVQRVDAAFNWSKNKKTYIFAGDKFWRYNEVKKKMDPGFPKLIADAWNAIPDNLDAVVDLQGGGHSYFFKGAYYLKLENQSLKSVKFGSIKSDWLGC

786-O cells [5] = assay: Cellular imaging; assay type: cell-based; conditions: 20 μM, 15 min, 37 °C (Fig. 3e, S14)
How it was run: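 Integrin αvβ3-overexpressing 786-O cells were seeded at 2 × 10⁵ cells on confocal dishes and allowed to adhere overnight. They were then exposed to test compound at 20 μM for 15 min. For time-dependent monitoring, cells were washed with PBS and the medium replaced. Imaging used a 40× objective, with fluorescence intensity quantified from images. Three independent repeats.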

[6] = Critical aggregation concentration with fluorescence probe ANS; assay type: physicochemical; conditions: fluorescence probe ANS (Fig. S8)
[7] = ThT and ANS fluorescent probe assay of β-sheet formation; assay type: physicochemical; conditions: compared with M1 and M2 group (Fig. S10)
[8] = Transmission electron microscopy of self-assembled nanofibers; assay type: physicochemical; conditions: 50 μM in acetonitrile: H2O = 2:3 mixed solution for 1 week (Fig. 2e, S11)
How it was run: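 Samples were dissolved in acetonitrile:H₂O 2:3 and stored 7 d to self-assemble fully. Then 10 μL was placed on carbon-coated copper grids and the excess blotted with filter paper after 5 min before TEM. Three independent repeats.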

[9] = 200 μM, 1 d, 7 d and 14 d post-injection

In the case of SSGGPGLGYLKLVFFGC(Cy)GRGD [M2], the “secondary structure by CD spectrum” value [1] is reported as “random coiled secondary structure”, the “course of fluorescence at the tumor site” value ([2]; 786-O xenograft, intravenous, 200 μM, 200 μL, imaged 1-72 h, n = 3) is reported as “quickly decreased after 4 h and nearly vanished at 72 h” and the “impact on cell viability of HepG2” value (HepG2 cells) is reported as “no impact”. For the same substance, the “photobleaching of Cy” value (786-O cells [3]) was 81% and the “impact on cell viability of 786-O” value (786-O cells [4]) was “no impact”.

With SSGGPLGYLGKLVFFGC(Cy)GRGD [M1] the “liver function index (ALT, AST, ALP, TP, ALB, GLOB) versus PBS” value (healthy mice; [9]) was “no noticeable difference”, the “renal function indicators (BUN, CRE) versus PBS” value (healthy mice; [9]) was “no noticeable difference” and the “histology (H&E) of major organs versus PBS” value (healthy mice; intravenous 200 μM, 1 d post-injection) was “no histological differences”. The “HPLC peak of intact M1 after incubation with MMP-2” value (MMP-2) was “vanished”, the “secondary structure by CD spectrum” value [1] was “random coiled secondary structure” and the “nanofibrous structures on tumor cells (Bio-TEM)” value ([2]; after administration of M1 200 μM, 200 μL (Fig. 4e)) was “clearly observed”. For the same substance, the “fluorescence at the tumor site within 1 h, M1 versus M2” value ([2]; intravenous, 200 μM, 200 μL, n = 3) was “approximately identical fluorescence”, the “impact on cell viability of HepG2” value (HepG2 cells) was “no impact” and the “photobleaching of Cy” value (786-O cells [3]) was 55%. The “decrease of photodegradation rate of Cy versus M2” value (786-O cells [3]; same as photobleaching test, M1 against M2) was 26%, the “impact on cell viability of 786-O” value (786-O cells [4]) was “no impact” and the “cellular distribution by confocal imaging” value (786-O cells [5]) was “distributed on the membrane of 786-O cells”.

With YLGKLVFFGC(Cy)GRGD [R-M1] the “critical aggregation concentration (CAC) to form nanofibers” value [6] was 4.4 µM, the “fluorescence intensity of ThT and ANS probes (β-sheet formation)” value [7] was “obviously increased” and the “diameter of self-assembled nanofibers (TEM)” value [8] was 13.4 ± 3.1 nm. For the same substance, the “secondary structure by CD spectrum” value [1] was “β-sheet structure”.

— article PMC8892090 (Bioactive Materials, 2021)
